Values after ≈ are worked out from the molar mass of the structure shown. Active and inactive are the calls of the source. No cut-off for these calls is given here.
How the values were obtained:
Staphylococcus aureus [1] = experiment: Antimicrobial activity against CA-methicillin-resistant Staphylococcus aureus W46 ST59 incubated for 20 hrs by microdilution method; details: W46 ST59, 20 h
Staphylococcus aureus [2] = experiment: Antimicrobial activity against Staphylococcus aureus HA W231 ST45 incubated for 20 hrs by microdilution method; type: functional
Method in brief: (§1)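 MIC determined by microdilution following Clinical & Laboratory Standards Institute (CLSI) guidelines, read in µg/mL, against a panel of hospital- and community-acquired MRSA strains.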

Staphylococcus aureus [3] = experiment: Antimicrobial activity against Staphylococcus aureus ST22 11B086169 incubated for 20 hrs by microdilution method; type: functional; method in brief: as §1
[4] = Cytotoxicity against human HaCaT cells assessed as reduction in cell viability after 48 to 72 hrs by MTT assay; type: cell-based
Streptococcus pneumoniae = experiment: Antimicrobial activity against Streptococcus pneumoniae ATCC 49619 incubated for 20 hrs by microdilution method; type: functional
Method in brief: (§2)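 Broth microdilution MIC testing done following CLSI guidelines.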

Streptococcus pyogenes = experiment: Antimicrobial activity against Streptococcus pyogenes ATCC 19615 incubated for 20 hrs by microdilution method; type: functional; method in brief: as §2
Staphylococcus aureus [5] = experiment: Antimicrobial activity against CA-methicillin-resistant Staphylococcus aureus W4 ST338 incubated for 20 hrs by microdilution method; type: functional; method in brief: as §1
Staphylococcus aureus [6] = experiment: microbe, parasite or virus in culture; details: ATCC 29213, 20 h
Staphylococcus aureus [7] = experiment: Antimicrobial activity against CA-methicillin-resistant Staphylococcus aureus W45 ST59 incubated for 20 hrs by microdilution method; details: W45 ST59, 20 h
[8] = system: Staphylococcus epidermidis; experiment: Antimicrobial activity against Staphylococcus epidermidis ATCC 12228 incubated for 20 hrs by microdilution method; type: functional; method in brief: as §2
Staphylococcus aureus [9] = experiment: Antimicrobial activity against Staphylococcus aureus ST239 incubated for 20 hrs by microdilution method; type: functional; method in brief: as §1
[10] = Therapeutic index, ratio of CC50 for human A549 cells to 1/2 times MIC for Staphylococcus aureus ATCC 25923; type: toxicity; details: read-out: TI
Enterococcus faecium = experiment: Antimicrobial activity against Enterococcus faecium ATCC 19433 incubated for 20 hrs by microdilution method; type: functional; method in brief: as §2
Streptococcus agalactiae = experiment: Antimicrobial activity against Streptococcus agalactiae ATCC 12386 incubated for 20 hrs by microdilution method; type: functional; method in brief: as §2
Staphylococcus aureus [11] = experiment: Antimicrobial activity against Staphylococcus aureus ATCC BAA44 incubated for 20 hrs by microdilution method; type: functional; method in brief: as §1
Bacillus subtilis = experiment: Inhibition of N-terminal LgBiT-fused Bacillus subtilis NusB expressed in Escherichia coli BL21(DE3)pLysS interaction with C- terminal SmBiT-fused Bacillus subtilis NusE expressed in Escherichia coli BL21(DE3)pLysS at 100 uM preincubated for 10 mins followed by NusE addition and measured after 10 mins by nano-glo luciferase assay relative to control
Method in brief: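 NusB and NusE were mixed 1:1 at 1 µM in PBS, with compound at 100 µM. The read-out was percent inhibition of the NusB-NusE interaction.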

[12] = Therapeutic index, ratio of CC50 for human HaCaT cells to 1/2 times MIC for Staphylococcus aureus ATCC 25923; type: toxicity; details: read-out: TI
[13] = (§3) Antimicrobial activity against Staphylococcus saprophyticus ATCC 15305 incubated for 20 hrs by microdilution method; type: functional, Staphylococcus saprophyticus subsp. saprophyticus; details: ATCC 15305, 20 h; method in brief: as §2
Acinetobacter baumannii = experiment: Antimicrobial activity against Acinetobacter baumannii ATCC 19606 incubated for 20 hrs by microdilution method; type: functional; method in brief: as §2
Staphylococcus aureus [14] = experiment: Antimicrobial activity against Staphylococcus aureus USA300/ST8 incubated for 20 hrs by microdilution method; details: USA300 ST8, 20 h
Staphylococcus aureus [15] = experiment: Antimicrobial activity against Staphylococcus aureus HA W235 ST5 incubated for 20 hrs by microdilution method; type: functional; method in brief: as §1
[16] = Cytotoxicity against human A549 cells assessed as reduction in cell viability after 48 to 72 hrs by MTT assay; type: cell-based
Staphylococcus aureus [17] = experiment: microbe, parasite or virus in culture; details: ATCC 25923, 20 h
[18] = system: Enterococcus casseliflavus; experiment: Antimicrobial activity against Enterococcus casseliflavus ATCC 25788 incubated for 20 hrs by microdilution method; type: functional; method in brief: as §2
Staphylococcus aureus [19] = experiment: Antimicrobial activity against Staphylococcus aureus ATCC BAA43 incubated for 20 hrs by microdilution method; type: functional; method in brief: as §1
Staphylococcus aureus [20] = experiment: Antimicrobial activity against CA-methicillin-resistant Staphylococcus aureus W48 ST217 incubated for 20 hrs by microdilution method; details: W48 ST217, 20 h
[21] = microbe, parasite or virus in culture; details: Enterobacter cloacae, ATCC 13047, 20 h
Staphylococcus aureus [22] = experiment: Antimicrobial activity against CA-methicillin-resistant Staphylococcus aureus W47 ST30 incubated for 20 hrs by microdilution method; type: functional; method in brief: as §1
Pseudomonas aeruginosa = experiment: Antimicrobial activity against Pseudomonas aeruginosa ATCC 27853 incubated for 20 hrs by microdilution method; type: functional; method in brief: as §2
[23] = system: Staphylococcus saprophyticus subsp. saprophyticus; experiment: as §3; type: functional; method in brief: as §2
Bacteria = experiment: Binding affinity to bacterial NusB assessed as change in chiral structure at 2 ug/ml by circular dichroism spectroscopic analysis
Method in brief: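 Circular dichroism spectra were recorded on NusB at 2.0 µg/mL in neutral phosphate buffer, alone and after mixing with compound at a 1:1 ratio. Binding was read as a change in the spectrum.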

[24] = ATCC 19606 = CIP 70.34 = JCM 6841, 20 h

Compound	MIC (Staphylococcus aureus [1]) [µg/mL]	MIC (Staphylococcus aureus [2]; HA W231 ST45, 20 h) [µg/mL]	MIC (Staphylococcus aureus [3]; ST22 11B086169, 20 h) [µg/mL]	CC50 [4] [µM]	MIC (Streptococcus pneumoniae; ATCC 49619, 20 h) [µg/mL]	MIC (Streptococcus pyogenes; ATCC 19615, 20 h) [µg/mL]	MIC (Staphylococcus aureus [5]; W4 ST338, 20 h) [µg/mL]	MIC (Staphylococcus aureus [6]) [µg/mL]	MIC (Staphylococcus aureus [7]) [µg/mL]	MIC ([8]; ATCC 12228, 20 h) [µg/mL]	MIC (Staphylococcus aureus [9]; CN79, 20 h) [µg/mL]	selectivity ratio [10]	MIC (Enterococcus faecium; ATCC 19433, 20 h) [µg/mL]	inhibition (Bacillus subtilis) [%]	selectivity ratio [12]	MIC (Acinetobacter baumannii; [24]) [µg/mL]	CC50 [16] [µM]	MIC (Staphylococcus aureus [17]) [µg/mL]	MIC [21] [µg/mL]	MIC (Pseudomonas aeruginosa; ATCC 27853, 20 h) [µg/mL]	also measured
C#Cc1cccc(NCc2cc([N+](=O)[O-])cc(Br)c2O)c1	4 (≈ 11.5 µM)	2 (≈ 5.76 µM)	4 (≈ 11.5 µM)	72.2	32 (≈ 92.2 µM)	32 (≈ 92.2 µM)	2 (≈ 5.76 µM)	2 (≈ 5.76 µM)	2 (≈ 5.76 µM)	4 (≈ 11.5 µM)	4 (≈ 11.5 µM)	27	64 (≈ 184 µM)	99.6	25	256 (≈ 737 µM)	79.1	2 (≈ 5.76 µM)	> 256	> 256	MIC (Streptococcus agalactiae; ATCC 12386, 20 h): 32 µg/mL (≈ 92.2 µM); MIC (Staphylococcus aureus [11]; ATCC BAA44, 20 h): 16 µg/mL (≈ 46.1 µM); MIC [13]: 16 µg/mL (≈ 46.1 µM); MIC (Staphylococcus aureus [14]): 4 µg/mL (≈ 11.5 µM); MIC (Staphylococcus aureus [15]; HA W235 ST5, 20 h): 2 µg/mL (≈ 5.76 µM); MIC ([18]; ATCC 25788, 20 h): 64 µg/mL (≈ 184 µM); MIC (Staphylococcus aureus [19]; ATCC BAA43, 20 h): 2 µg/mL (≈ 5.76 µM); MIC (Staphylococcus aureus [20]): 2 µg/mL (≈ 5.76 µM); MIC (Staphylococcus aureus [22]; W47 ST30, 20 h): 2 µg/mL (≈ 5.76 µM)
O=[N+]([O-])c1ccc(O)c(/C=N/c2cccc(Cl)c2)c1				250	64 (≈ 231 µM)			16 (≈ 57.8 µM)				76	> 256	66.5	69	256 (≈ 925 µM)	274	2 (≈ 7.23 µM)	> 256	> 256	
GENTAMICIN																					MIC (Staphylococcus aureus [2]): 16 µg/mL; MIC (Staphylococcus aureus [3]): 0.25 µg/mL; MIC (Streptococcus pneumoniae): 32 µg/mL; MIC (Streptococcus pyogenes): 8 µg/mL; MIC (Staphylococcus aureus [5]): 0.25 µg/mL; MIC [8]: 0.125 µg/mL; MIC (Staphylococcus aureus [9]; CN79): > 256 µg/mL; MIC (Enterococcus faecium): 16 µg/mL; MIC (Streptococcus agalactiae): 32 µg/mL; MIC (Staphylococcus aureus [11]): > 256 µg/mL; MIC [23]: 0.0625 µg/mL; MIC (Acinetobacter baumannii; ATCC 19606 = CIP 70.34 = JCM 6841): 32 µg/mL; MIC (Staphylococcus aureus [15]): > 256 µg/mL; MIC [18]: 4 µg/mL; MIC (Staphylococcus aureus [19]): > 256 µg/mL; MIC (Staphylococcus aureus [22]): 0.25 µg/mL; MIC (Pseudomonas aeruginosa): 2 µg/mL
CC(C)(C)c1ccccc1NCc1cc([N+](=O)[O-])ccc1O	2 (≈ 6.66 µM)	2 (≈ 6.66 µM)	2 (≈ 6.66 µM)	15.1	2 to 8 (≈ 6.66 to 26.6 µM)	8 (≈ 26.6 µM)	2 (≈ 6.66 µM)	4 (≈ 13.3 µM)	2 (≈ 6.66 µM)	1 (≈ 3.33 µM)	2 (≈ 6.66 µM)	8	8 (≈ 26.6 µM)	72.2	9	> 256	13.4	1 (≈ 3.33 µM)	> 256	> 256	Activity (Bacteria): Active; MIC (Streptococcus agalactiae; ATCC 12386, 20 h): 8 µg/mL (≈ 26.6 µM); MIC (Staphylococcus aureus [11]; ATCC BAA44, 20 h): 2 µg/mL (≈ 6.66 µM); MIC [13]: 2 µg/mL (≈ 6.66 µM); MIC (Staphylococcus aureus [14]): 2 µg/mL (≈ 6.66 µM); MIC (Staphylococcus aureus [15]; HA W235 ST5, 20 h): 2 µg/mL (≈ 6.66 µM); MIC ([18]; ATCC 25788, 20 h): 16 µg/mL (≈ 53.3 µM); MIC (Staphylococcus aureus [19]; ATCC BAA43, 20 h): 2 µg/mL (≈ 6.66 µM); MIC (Staphylococcus aureus [20]): 2 µg/mL (≈ 6.66 µM); MIC (Staphylococcus aureus [22]; W47 ST30, 20 h): 2 µg/mL (≈ 6.66 µM)
CC(C)(C)c1ccccc1/N=C/c1cc([N+](=O)[O-])ccc1O					64 (≈ 215 µM)			16 (≈ 53.6 µM)					> 256	16.8		> 256		4 (≈ 13.4 µM)	> 256	> 256	Activity (Bacteria): Active

Reference: ChEMBL document CHEMBL4364256, “Design, synthesis and biological evaluation of antimicrobial diarylimine and -amine compounds targeting the interaction between the bacterial NusB and NusE proteins” (Eur J Med Chem, 2019)
